In ChEMBL document CHEMBL2331178, “Novel pyridinone derivatives as non-nucleoside reverse transcriptase inhibitors (NNRTIs) with high potency against NNRTI-resistant HIV-1 strains” (J Med Chem, 2013):

Experiments:
[1] = target: Human immunodeficiency virus type 1 reverse transcriptase (Human immunodeficiency virus 1, UniProt Q72547); assay: Inhibition of HIV1 reverse transcriptase after 1 hr by colorimetric assay
Outline: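 Purified recombinant wild-type RT with poly(rA)/oligo(dT)16 template-primer and serial inhibitor concentrations. Incubated 1 h at 37 °C. Incorporated biotin detected with streptavidin-alkaline phosphatase and PNPP (30 min, 37 °C), read colorimetrically.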

[2] = system: Human immunodeficiency virus 1; assay: Antiviral activity against NNRTI-resistant Human immunodeficiency virus 1 harboring reverse transcriptase K103N mutation infected in human MT4 cells assessed decrease in p24 level after 7 days by ELISA; assay type: functional, organism-based; details: Human immunodeficiency virus 1, MT4, 168 h
Outline: (§1)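 MT4 cells (4×10^4/well) were infected with 200 TCID50 HIV-1 and held 2 h at 37 °C, then serially diluted compound was added. […] The K103N and Y181C viruses came from transfecting RT-mutant plasmids into 293T/17 cells.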

[3] = system: Human immunodeficiency virus 1; assay: Antiviral activity against NNRTI-resistant Human immunodeficiency virus 1 harboring reverse transcriptase Y181C mutation infected in human MT4 cells assessed decrease in p24 level after 7 days by ELISA; assay type: functional, organism-based; details: Human immunodeficiency virus 1, MT4, 168 h; outline: as §1
[4] = Cytotoxicity against human TZM-bl cells; assay type: cell-based
[5] = system: Human immunodeficiency virus 1; assay: Antiviral activity against NNRTI-resistant Human immunodeficiency virus 1 A17 double mutant infected in human MT4 cells assessed decrease in p24 level after 7 days by ELISA; assay type: functional, organism-based; details: Human immunodeficiency virus 1, A17, MT4, 168 h; outline: as §1
[6] = system: Human immunodeficiency virus 1; assay: Antiviral activity against NNRTI-resistant Human immunodeficiency virus 1 harboring reverse transcriptase K103N mutation infected in human TZM-bl cells assessed decrease in p24 level after 7 days by ELISA; assay type: functional, organism-based; details: Human immunodeficiency virus 1, TZM-bl, 168 h
[7] = system: Human immunodeficiency virus 1; assay: Antiviral activity against NNRTI-resistant Human immunodeficiency virus 1 harboring reverse transcriptase Y181C mutation infected in human TZM-bl cells assessed decrease in p24 level after 7 days by ELISA; assay type: functional, organism-based; details: Human immunodeficiency virus 1, TZM-bl, 168 h
[8] = Selectivity index, ratio of CC50 for human TZM-bl cells to EC50 for Human immunodeficiency virus 1 A17 infected in human TZM-bl cells; assay type: toxicity, cell-based; details: read-out: Ratio CC50/EC50
[9] = Cytotoxicity against human MT4 cells after 3 days by XTT assay; assay type: cell-based
Outline: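 Graded compound concentrations added to MT4 cells (5×10^4/well) for 3 days at 37 °C. CCK-8 reagent then added for 4 h at 37 °C to develop the XTT formazan product, and absorbance read at 450 nm. CC50 derived from percent cytotoxicity.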

[10] = system: Human immunodeficiency virus 1; assay: Antiviral activity against Human immunodeficiency virus 1 SF33 infected in human MT4 cells assessed decrease in p24 level after 7 days by ELISA; assay type: functional, organism-based; details: Human immunodeficiency virus 1, SF33, MT4, 168 h
Outline: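 MT4 cells (4×10^4/well) infected with 200 TCID50 of HIV-1 for 2 h at 37 °C, then serial dilutions of compound added. After 7 days at 37 °C, p24 measured in a commercial ELISA.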

[11] = system: Human immunodeficiency virus 1; assay: Antiviral activity against Human immunodeficiency virus 1 SF33 infected in human TZM-bl cells assessed decrease in p24 level after 7 days by ELISA; assay type: functional, organism-based; details: Human immunodeficiency virus 1, SF33, TZM-bl, 168 h
[12] = Selectivity index, ratio of CC50 for human TZM-bl cells to EC50 for Human immunodeficiency virus 1 SF33 infected in human TZM-bl cells; assay type: toxicity, cell-based; details: read-out: Ratio CC50/EC50
[13] = Selectivity index, ratio of CC50 for human MT4 cells to EC50 for Human immunodeficiency virus 1 A17 infected in human MT4 cells; assay type: toxicity, cell-based; details: read-out: Ratio CC50/EC50
[14] = system: Human immunodeficiency virus 1; assay: Antiviral activity against NNRTI-resistant Human immunodeficiency virus 1 A17 double mutant infected in human TZM-bl cells assessed decrease in p24 level after 7 days by ELISA; assay type: functional, organism-based; details: Human immunodeficiency virus 1, A17, TZM-bl, 168 h
[15] = Selectivity index, ratio of CC50 for human MT4 cells to EC50 for Human immunodeficiency virus 1 SF33 infected in human MT4 cells; assay type: toxicity, cell-based; details: read-out: Ratio CC50/EC50
[16] = target: Human immunodeficiency virus type 1 reverse transcriptase (Human immunodeficiency virus 1) (UniProt Q72547); assay: Ratio of TNK651 IC50 to compound IC50 for HIV1 reverse transcriptase
[17] = target: Human immunodeficiency virus type 1 reverse transcriptase (Human immunodeficiency virus 1) (UniProt Q72547); assay: Ratio of nevirapine IC50 to compound IC50 for HIV1 reverse transcriptase

| Structure (SMILES) | IC50 [1] [nM] | CC50 [4] [nM] | EC50 [5] [nM] | selectivity ratio [8] | CC50 at 72 h [9] [nM] | EC50 [10] [nM] | EC50 [11] [nM] | selectivity ratio [12] | selectivity ratio [13] | EC50 [14] [nM] | selectivity ratio [15] | also measured |
| --- | --- | --- | --- | --- | --- | --- | --- | --- | --- | --- | --- | --- |
| CC1CCCCC1Oc1cc(Cc2ccccc2)[nH]c(=O)c1I (mixture of isomers) | 590 |  |  |  |  |  |  |  |  |  |  |  |
| CC(C)c1c(O[C@H]2CCCC[C@@H]2C)cc(CCc2ccccc2)[nH]c1=O (racemic) | 3 | > 300000 | 90 | 2160 | > 300000 | 4 | 9 | > 33300 | > 3330 | 139 | > 75000 | EC50 [2]: 18 nM; EC50 [3]: 190 nM; EC50 [6]: 75 nM; EC50 [7]: 63 nM; Ratio IC50 [16]: 29; Ratio IC50 [17]: 1480 |
| CCOC(=O)c1c(OC2CCCC(C)C2)cc(Cc2ccccc2)[nH]c1=O (mixture of isomers) | 19800 |  |  |  |  |  |  |  |  |  |  |  |
| CCOC(=O)c1c(OC2CCC(C)CC2)cc(Cc2ccccc2)[nH]c1=O (mixture of isomers) | 32900 |  |  |  |  |  |  |  |  |  |  |  |
| CCOC(=O)c1c(OC2CC(C)CC(C)(C)C2)cc(Cc2ccccc2)[nH]c1=O (mixture of isomers) | > 100000 |  |  |  |  |  |  |  |  |  |  |  |
| CCOC(=O)c1c(OC2CC(C)CC(C)C2)cc(Cc2ccccc2)[nH]c1=O (mixture of isomers) | 73500 |  |  |  |  |  |  |  |  |  |  |  |
| CC(C)c1c(O[C@H]2CCCC[C@H]2C)cc(CCc2ccccc2)[nH]c1=O (racemic) | 1310 | 189000 | > 10000 | < 18 | 87900 | 68 | 136 | 1390 | < 8 | > 10000 | 1290 |  |
| CC1CCCCC1Oc1cc(CCc2ccccc2)[nH]c(=O)c1Br (mixture of isomers) | 650 | 83100 | 4320 | < 8 | 100000 | 3 | 92 |  | 23 | > 10000 | 33400 |  |
| CC(C)c1c(OC2CCCCC2C)cc(CCc2ccccc2)[nH]c1=O (mixture of isomers) | 10 | 114000 | 2760 | 191 | 201000 | 7 | 36 | 3180 | 73 | 600 | 28800 |  |
| CC(C)c1c(OC2CCCCC2C)cc(Cc2ccccc2)[nH]c1=O (mixture of isomers) | 410 |  |  |  |  |  |  |  |  |  |  |  |
| CC1CCCCC1Oc1cc(CCc2ccccc2)[nH]c(=O)c1I (mixture of isomers) | 150 | > 300000 | 281 | 307 | > 300000 | 17 | 53 | > 5660 | > 1070 | 978 | > 17600 | EC50 [2]: 17 nM; EC50 [3]: 170 nM; EC50 [6]: 100 nM; EC50 [7]: 296 nM |
| CC(C)c1c(Cc2ccccc2)n(COCc2ccccc2)c(=O)[nH]c1=O | 88 | 65800 | > 10000 | < 6 |  |  | 22 | 2990 | < 8 | > 10000 |  | EC50 [2]: 2400 nM; EC50 [3]: > 10000 nM; EC50 [6]: > 10000 nM; EC50 [7]: > 10000 nM |
| Cc1ccnc2c1NC(=O)c1cccnc1N2C1CC1 [NEVIRAPINE] |  | 204000 | > 10000 |  |  |  | 190 |  |  | > 10000 |  | EC50 [2]: > 10000 nM; EC50 [3]: > 10000 nM; EC50 [6]: > 10000 nM; EC50 [7]: > 10000 nM |
| Cc1ccc(Cc2cc(OC3CCCCC3C)c(C(C)C)c(=O)[nH]2)cc1 (mixture of isomers) | 59 | 99000 | > 10000 | < 9 | 112000 | 6 | 57 | 1740 | < 11 | > 10000 | 18700 |  |
| COc1ccc(Cc2cc(OC3CCCCC3C)c(C(C)C)c(=O)[nH]2)cc1 (mixture of isomers) | 33 | 132000 | 479 | < 13 | 74500 | 6 | 5 | 26500 | 155 | > 10000 | 12400 |  |
| CCOC(=O)c1c(OC2CCCC2)cc(Cc2ccccc2)[nH]c1=O | > 100000 |  |  |  |  |  |  |  |  |  |  |  |
| CC1CCCCC1Oc1cc(Cc2ccccc2)[nH]c(=O)c1Br (mixture of isomers) | 1210 |  |  |  |  |  |  |  |  |  |  |  |
| CCOC(=O)c1c(OC2CCCCCC2)cc(Cc2ccccc2)[nH]c1=O | > 100000 |  |  |  |  |  |  |  |  |  |  |  |
| CC(C)c1c(OC2CCCCC2C)cc(Cc2ccc(F)cc2)[nH]c1=O (mixture of isomers) | 130 | 74500 | > 10000 | < 7 | 64600 | 23 | 26 | 2860 | < 6 | > 10000 | 2810 |  |
| CCOC(=O)c1c(OC2CCCCC2C)cc(Cc2ccccc2)[nH]c1=O (mixture of isomers) | 5290 |  |  |  |  |  |  |  |  |  |  |  |
| CCOC(=O)c1c(OC2CCCCC2C)cc(CCc2ccccc2)[nH]c1=O (mixture of isomers) | > 100000 |  |  |  |  |  |  |  |  |  |  |  |
| CCOC(=O)c1c(OC2C(C)CCCC2C)cc(Cc2ccccc2)[nH]c1=O (mixture of isomers) | 37100 |  |  |  |  |  |  |  |  |  |  |  |
| CC(C)c1c(OC2CCCCC2C)cc(Cc2ccc(Cl)cc2)[nH]c1=O (mixture of isomers) | 160 | 109000 | 10400 | < 10 | 84000 | 10 | 23 | 4720 | 8 | > 10000 | 8400 |  |
| CCOC(=O)c1c(OC2CCCCC2)cc(Cc2ccccc2)[nH]c1=O | 81000 |  |  |  |  |  |  |  |  |  |  |  |
| CC1CCCCC1Oc1cc(Cc2ccccc2)[nH]c(=O)c1 (mixture of isomers) | 59300 |  |  |  |  |  |  |  |  |  |  |  |
| CCOC(=O)c1c(OC2CCCCC2Cl)cc(Cc2ccccc2)[nH]c1=O (mixture of isomers) | > 100000 |  |  |  |  |  |  |  |  |  |  |  |
